Tests used:
[1] = Apparent permeability in MDCK cells expressing MDR1 at 3 uM after 60 mins by LC-MS/MS analysis; assay type: ADME, cell-based, Canis lupus familiaris; details: dog
[2] = Cmax in Sprague-Dawley rat portal vein blood at 10 mg/kg, po; assay type: ADME, organism-based; design: dose 10 mg/kg, route oral
Method in brief: (§1)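 Fed male SD rats given a single oral gavage dose of 10 mg/kg. Maximum parent drug concentration measured in portal vein blood and in systemic blood.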

[3] = Cmax in Sprague-Dawley rat systemic blood at 10 mg/kg, po; assay type: ADME, organism-based; design: dose 10 mg/kg, route oral; method in brief: as §1
Mus musculus [4] = assay: In vivo inhibition of ASBT in C57BL/6J mouse assessed as increase in fecal bile acid excretion measured for 24 hrs relative to 264W94; assay type: functional, Feces; design: concentration or dose not given beside the values
Mus musculus [5] = assay: In vivo inhibition of ASBT in C57BL/6J mouse assessed as increase in fecal bile acid excretion measured for 24 hrs; assay type: functional; details: Feces
[6] = Drug recovery in Sprague-Dawley rat feces at 10 mg/kg, po; assay type: ADME, organism-based; design: dose 10 mg/kg, route oral; details: read-out: Drug recovery
[7] = Half life in Sprague-Dawley rat intestine at 10 mg/kg, po; assay type: ADME, organism-based; design: dose 10 mg/kg, route oral
[8] = molecular target: T1, Ileal sodium/bile acid cotransporter (Homo sapiens, UniProt Q12908); assay: Inhibition of human ASBT expressed in HEK293 cells assessed as inhibition of [3H]-taurocholate uptake after 90 mins by scintillation counting analysis; assay type: cell-based
T1 sequence (Q12908 whole entry): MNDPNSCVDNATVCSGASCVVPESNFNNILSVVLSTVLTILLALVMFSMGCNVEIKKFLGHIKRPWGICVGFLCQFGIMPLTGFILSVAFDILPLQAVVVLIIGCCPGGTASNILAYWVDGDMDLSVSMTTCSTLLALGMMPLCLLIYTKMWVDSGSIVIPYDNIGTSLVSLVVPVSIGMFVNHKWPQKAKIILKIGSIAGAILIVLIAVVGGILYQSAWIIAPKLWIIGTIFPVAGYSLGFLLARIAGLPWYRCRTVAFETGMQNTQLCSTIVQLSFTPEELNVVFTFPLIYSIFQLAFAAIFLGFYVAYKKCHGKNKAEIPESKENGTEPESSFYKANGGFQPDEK

[9] = molecular target: T2, Ileal sodium/bile acid cotransporter (Rattus norvegicus, UniProt Q62633); assay: Inhibition of rat ASBT expressed in HEK293 cells assessed as inhibition of [3H]-taurocholate uptake after 90 mins by scintillation counting analysis; assay type: cell-based
T2 sequence (Q62633 whole entry): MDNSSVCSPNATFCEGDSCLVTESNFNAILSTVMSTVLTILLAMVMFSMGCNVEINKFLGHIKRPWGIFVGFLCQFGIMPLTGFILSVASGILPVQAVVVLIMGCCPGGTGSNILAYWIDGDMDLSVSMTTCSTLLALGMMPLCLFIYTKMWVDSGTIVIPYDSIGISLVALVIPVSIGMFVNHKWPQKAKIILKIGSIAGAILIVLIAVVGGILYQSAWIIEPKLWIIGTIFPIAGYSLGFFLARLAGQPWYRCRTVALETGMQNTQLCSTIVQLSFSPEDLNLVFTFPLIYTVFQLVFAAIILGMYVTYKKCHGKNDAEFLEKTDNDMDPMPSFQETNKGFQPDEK

[10] = molecular target: T3, Ileal sodium/bile acid cotransporter (Mus musculus, UniProt P70172); assay: Inhibition of mouse ASBT expressed in HEK293 cells assessed as inhibition of [3H]-taurocholate uptake after 90 mins by scintillation counting analysis; assay type: cell-based
T3 sequence (P70172 whole entry): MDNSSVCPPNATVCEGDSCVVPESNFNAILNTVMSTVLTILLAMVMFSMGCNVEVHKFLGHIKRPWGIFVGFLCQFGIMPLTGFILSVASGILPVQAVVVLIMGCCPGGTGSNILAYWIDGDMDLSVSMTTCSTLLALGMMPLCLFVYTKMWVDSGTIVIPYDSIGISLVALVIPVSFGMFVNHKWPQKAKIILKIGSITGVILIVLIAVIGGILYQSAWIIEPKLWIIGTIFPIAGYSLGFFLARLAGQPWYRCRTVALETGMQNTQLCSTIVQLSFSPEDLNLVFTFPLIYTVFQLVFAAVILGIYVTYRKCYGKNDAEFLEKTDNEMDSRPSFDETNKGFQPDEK

SMILES | Papp at 1 h, 3 µM [1] | Cmax [2] | Cmax [3] | IC50 [8] | further results
CCCC[C@]1(CC)CS(=O)(=O)c2cc(OCCP(=O)(O)O)c(OC)cc2[C@@H](c2ccccc2)N1 | 0.8 ×10⁻⁶ cm/s | 82 ng/mL | 16 ng/mL | 0.044 µM | –
CCCC[C@]1(CC)CS(=O)(=O)c2cc(OCC(=O)O)c(OC)cc2[C@@H](c2ccccc2)N1 | 1 ×10⁻⁶ cm/s | 1460 ng/mL | 26 ng/mL | 0.034 µM | –
CCCC[C@]1(CC)CS(=O)(=O)c2cc(CN(CC(=O)O)CC(=O)O)c(OC)cc2[C@@H](c2ccccc2)N1 | 0.4 ×10⁻⁶ cm/s | 56 ng/mL | 43 ng/mL | 0.245 µM | –
CCCC[C@]1(CC)CS(=O)(=O)c2cc(CCC(=O)NCC(=O)O)c(OC)cc2[C@@H](c2ccccc2)N1 | 1.2 ×10⁻⁶ cm/s | – | – | – | –
CCCC[C@]1(CC)CS(=O)(=O)c2cc(CCC(=O)NC(CC(=O)O)CC(=O)O)c(OC)cc2[C@@H](c2ccccc2)N1 | – | – | – | > 3 µM | –
CCCC[C@]1(CC)CS(=O)(=O)c2cc(OCP(=O)(O)O)c(OC)cc2[C@@H](c2ccccc2)N1 | – | – | – | 0.9 µM | –
CCCC[C@]1(CC)CS(=O)(=O)c2cc(C(CC(=O)O)CC(=O)O)c(OC)cc2[C@@H](c2ccccc2)N1 | 0.5 ×10⁻⁶ cm/s | 333 ng/mL | 19 ng/mL | > 3 µM | –
CCCC[C@]1(CC)CS(=O)(=O)c2cc(CN3CCC[C@H]3C(=O)O)c(OC)cc2[C@@H](c2ccccc2)N1 | – | – | – | > 3 µM | –
CCCC[C@]1(CC)CS(=O)(=O)c2cc(C(=O)NCC(C)(C)C(=O)O)c(OC)cc2[C@@H](c2ccccc2)N1 | 4.3 ×10⁻⁶ cm/s | – | – | – | –
CCCC[C@]1(CC)CS(=O)(=O)c2cc(OCCCP(=O)(O)O)c(OC)cc2[C@@H](c2ccccc2)N1 | 1 ×10⁻⁶ cm/s | 260 ng/mL | 7 ng/mL | 0.133 µM | –
CCCC[C@]1(CC)CS(=O)(=O)c2cc(CN(C)CC(=O)O)c(OC)cc2[C@@H](c2ccccc2)N1 | 1 ×10⁻⁶ cm/s | 224 ng/mL | 1 ng/mL | – | –
CCCC[C@]1(CC)CS(=O)(=O)c2cc(CNC(=O)CNC(CC(=O)O)CC(=O)O)c(OC)cc2[C@@H](c2ccccc2)N1 | – | – | – | > 3 µM | –
CCCC[C@]1(CC)CS(=O)(=O)c2cc(OCCCC(=O)O)c(OC)cc2[C@@H](c2ccccc2)N1 | 30.3 ×10⁻⁶ cm/s | – | – | 0.013 µM | –
CCCC[C@]1(CC)CS(=O)(=O)c2cc(CN(CP(=O)(O)O)CP(=O)(O)O)c(OC)cc2[C@@H](c2ccccc2)N1 | – | – | – | > 3 µM | –

The next lines start with results.

Papp at 1 h, 3 µM [1] | Cmax [2] | Cmax [3] | IC50 [8] | SMILES | further results
38.3 ×10⁻⁶ cm/s | – | – | – | CCCC[C@]1(CC)CS(=O)(=O)c2cc(CCC(=O)O)c(OC)cc2[C@@H](c2ccccc2)N1 | –
1.9 ×10⁻⁶ cm/s | 122 ng/mL | 26 ng/mL | – | CCCC[C@]1(CC)CS(=O)(=O)c2cc(CNC(=O)CS(=O)(=O)O)c(OC)cc2[C@@H](c2ccccc2)N1 | –
0.5 ×10⁻⁶ cm/s | 12 ng/mL | 24 ng/mL | – | CCCC[C@]1(CC)CS(=O)(=O)c2cc(CN[C@@H](CO)C(=O)O)c(OC)cc2[C@@H](c2ccccc2)N1 | Efficacy (Mus musculus [4]): 47%; ED50 (Mus musculus [5]): 0.012 mg/kg; dose excreted [6]: 63%; half-life [7]: 8 h
0.9 ×10⁻⁶ cm/s | 170 ng/mL | 3 ng/mL | – | CCCC[C@]1(CC)CS(=O)(=O)c2cc(CS(=O)(=O)O)c(OC)cc2[C@@H](c2ccccc2)N1 | –
0.3 ×10⁻⁶ cm/s | – | – | – | CCCC[C@]1(CC)CS(=O)(=O)c2cc(CNC(=O)CP(=O)(O)O)c(OC)cc2[C@@H](c2ccccc2)N1 | –
0.7 ×10⁻⁶ cm/s | 11 ng/mL | 1 ng/mL | – | CCCC[C@]1(CC)CS(=O)(=O)c2cc(CN[C@H](CC(=O)O)C(=O)O)c(OC)cc2[C@@H](c2ccccc2)N1 | Efficacy (Mus musculus [4]): 70%; ED50 (Mus musculus [5]): > 1 mg/kg; dose excreted [6]: 100%
0.7 ×10⁻⁶ cm/s | 92 ng/mL | 4 ng/mL | – | CCCC[C@]1(CC)CS(=O)(=O)c2cc(C(=O)NCS(=O)(=O)O)c(OC)cc2[C@@H](c2ccccc2)N1 | –
0.8 ×10⁻⁶ cm/s | 289 ng/mL | 1 ng/mL | 0.05 µM | CCCC[C@]1(CC)CS(=O)(=O)c2cc(OCCCS(=O)(=O)O)c(OC)cc2[C@@H](c2ccccc2)N1 | –
34.2 ×10⁻⁶ cm/s | – | – | – | CCCC[C@]1(CC)CS(=O)(=O)c2cc(CCCC(=O)O)c(OC)cc2[C@@H](c2ccccc2)N1 | –
– | – | – | > 3 µM | CCCC[C@]1(CC)CS(=O)(=O)c2cc(CNCP(=O)(O)O)c(OC)cc2[C@@H](c2ccccc2)N1 | –
1 ×10⁻⁶ cm/s | 7 ng/mL | – | – | CCCC[C@]1(CC)CS(=O)(=O)c2cc(CNCCS(=O)(=O)O)c(OC)cc2[C@@H](c2ccccc2)N1 | Efficacy (Mus musculus [4]): 73%; ED50 (Mus musculus [5]): 2.7 mg/kg; dose excreted [6]: 100%; half-life [7]: > 12 h; IC50 [9]: 0.0023 µM; IC50 [10]: 0.0009 µM
– | – | – | 0.367 µM | CCCC[C@]1(CC)CS(=O)(=O)c2cc(CN(C)CCC(=O)O)c(OC)cc2[C@@H](c2ccccc2)N1 | –
1.2 ×10⁻⁶ cm/s | – | – | – | CCCC[C@]1(CC)CS(=O)(=O)c2cc(CCP(=O)(O)O)c(OC)cc2[C@@H](c2ccccc2)N1 | –
0.7 ×10⁻⁶ cm/s | – | – | – | CCCC[C@]1(CC)CS(=O)(=O)c2cc(CCCP(=O)(O)O)c(OC)cc2[C@@H](c2ccccc2)N1 | –
0.7 ×10⁻⁶ cm/s | – | – | – | CCCC[C@]1(CC)CS(=O)(=O)c2cc(CCCS(=O)(=O)O)c(OC)cc2[C@@H](c2ccccc2)N1 | –
0.6 ×10⁻⁶ cm/s | 93 ng/mL | 1 ng/mL | – | CCCC[C@]1(CC)CS(=O)(=O)c2cc(CN[C@@H](CC(=O)O)C(=O)O)c(OC)cc2[C@@H](c2ccccc2)N1 | –
0.7 ×10⁻⁶ cm/s | – | – | – | CCCC[C@]1(CC)CS(=O)(=O)c2cc(CCC(=O)NCS(=O)(=O)O)c(OC)cc2[C@@H](c2ccccc2)N1 | –
1.2 ×10⁻⁶ cm/s | 220 ng/mL | 7 ng/mL | 0.004 µM | CCCC[C@]1(CC)CS(=O)(=O)c2cc(OCCS(=O)(=O)O)c(OC)cc2[C@@H](c2ccccc2)N1 | –
0.4 ×10⁻⁶ cm/s | 132 ng/mL | 38 ng/mL | – | CCCC[C@]1(CC)CS(=O)(=O)c2cc(C(=O)NCCS(=O)(=O)O)c(OC)cc2[C@@H](c2ccccc2)N1 | –
0.8 ×10⁻⁶ cm/s | – | – | – | CCCC[C@]1(CC)CS(=O)(=O)c2cc(CN(CCS(=O)(=O)O)CCS(=O)(=O)O)c(OC)cc2[C@@H](c2ccccc2)N1 | –
– | 87 ng/mL | – | – | CCCC[C@]1(CC)CS(=O)(=O)c2cc(CNC(=O)C(=O)O)c(OC)cc2[C@@H](c2ccccc2)N1 | –

From ChEMBL document CHEMBL2385035 (J Med Chem, 2013)
